Source: PubChem BioAssay
Compounds with a hit are over-represented: about 3.7% of the library has one in this group of screens.
Kir21 inh: Kir2.1 (mouse) channel inhibition | P35561 | HEK293-Kir2.1, FluxOR thallium flux fluorescence; hits give low values | B-score at 10 µM | actives 0.85% (n = 310,000) | AID 1672;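 active = fluorescence ratio B-score at or below minus 3 SD of library scores, with starting-brightness B-score within 2 SD, cut at about -4.2 in these data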;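 note: channel flux triggered by added potassium and thallium sulfate stimulus; B-score of peak minus minimum fluorescence over baseline after thallium stimulus; more negative B-score means stronger Kir2.1 block with less thallium influx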
KCNQ1 act: human KCNQ1 channel potentiation or activation | actives 0.35% (n = 310,000) | CHO-K1 KCNQ1, thallium flux FluxOR fluorescence; hits give high values | P51787 | B-score at 10 µM;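 active = fluorescence ratio B-score, a plate-corrected score, at least three library SD, with initial intensity B-score within 5 SD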
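Assay system: CHO-K1 cells stably expressing KCNQ1. Medium: assay buffer for compound exposure, DMSO matched across wells. Timing: 37 °C overnight plating, 90-min dark dye load, 20-min compound pretreatment. Signal: kinetic FluxOR fluorescence, 10 s baseline plus 110 s post-stimulus.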
hERG rescue: shields human hERG channel from block by proarrhythmic agents | Q12809 | CHO-hERG, FluxOR thallium flux, dofetilide IC70 present | activation (rescue from dofetilide block), less the hit threshold, % at 10 µM | actives 0.51% (n = 310,000) | AID 1511;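 active = activation above the mean of controls blocked by dofetilide plus 5 SD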;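 note: thallium influx through hERG after potassium depolarization seen as dye fluorescence rise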
KCNK9 block: inhibitors of human KCNK9 two-pore domain potassium channel; B-score at 10 µM; AID 488922; HEK293 KCNK9, FluxOR thallium flux fluorescence; hits give low values; actives 1.2% (n = 310,000); Q9NPC2;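 active = ratio B-score over 3 SD below the library mean, with starting fluorescence within 5 SD of its mean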;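 note: negative B-score means less thallium flux so channel inhibition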
Target sequence (Q9NPC2 whole entry, looked up, the tested form may be a part): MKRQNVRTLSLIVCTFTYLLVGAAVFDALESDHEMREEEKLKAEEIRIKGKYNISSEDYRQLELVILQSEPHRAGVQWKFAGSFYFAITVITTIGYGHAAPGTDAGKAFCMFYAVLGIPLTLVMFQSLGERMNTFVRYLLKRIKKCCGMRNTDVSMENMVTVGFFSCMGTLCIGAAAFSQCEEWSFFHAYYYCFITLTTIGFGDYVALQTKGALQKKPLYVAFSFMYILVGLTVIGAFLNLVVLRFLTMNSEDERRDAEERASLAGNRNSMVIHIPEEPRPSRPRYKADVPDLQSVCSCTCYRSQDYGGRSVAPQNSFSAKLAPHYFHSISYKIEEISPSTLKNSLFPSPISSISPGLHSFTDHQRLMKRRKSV
KCNQ1 inh: human KCNQ1 channel inhibition; P51787; CHO-K1 KCNQ1, FluxOR thallium flux fluorescence; hits give high values; B-score at 10 µM; actives 1.3% (n = 310,000);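 active = compounds whose thallium flux B-score, printed positive for inhibition, exceeds three library SD while starting fluorescence stays within three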;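 note: channel opened by potassium depolarization with thallium stimulus after 20 min compound exposure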
KCNK3 block: human KCNK3 channel inhibition, primary screen | O14649 | CHO-KCNK3 thallium flux, FluxOR fluorescence; hits give low values | B-score at 10 µM | actives 0.84% (n = 340,000) | AID 602410;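 active = B-score under library mean minus 4 SD, starting fluorescence ratio at most library mean plus 5 SD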;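 note: more negative B-score means stronger inhibition of thallium flux through KCNK3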
The depositor's hits bear a star; i = inactive; x = no result given.

SMILES	Kir21 inh	KCNQ1 act	hERG rescue	KCNK9 block	KCNQ1 inh	KCNK3 block
Cc1ccc(Oc2c(C(N)=O)cc([N+](=O)[O-])cc2[N+](=O)[O-])cc1	-5.47*	i	-15.1	i	6*	i
CSc1nc2c(c(=O)[nH]1)C(c1ccccc1Cl)CC(=O)N2 (stereo not drawn)	2.29	i	9.7*	i	i	i
CCOc1ccc(CCNC(=O)c2ccc(CS(=O)Cc3ccccc3Cl)o2)cc1 (stereo not drawn)	-4.3*	i	-17.8	i	i	i
Cc1cc(C)c(C(=O)COC(=O)c2cccc(S(=O)(=O)NCc3ccccc3)c2)cc1C	-4.31*	i	-7.0	i	i	i
CCN1CCN(c2ccc(S(=O)(=O)N3CCOCC3)cc2NC(=O)C(C)Oc2cccc(Cl)c2)CC1 (stereo not drawn)	2.41	i	-11.2	i	i	i
COc1ccc(OC)c(COC(=O)c2cccc(S(=O)(=O)N3CCCCC3)c2)c1	x	x	x	x	x	-8.78*
CC(C)(C)c1ccc(C(=O)NC(=S)Nc2nc3c(s2)CCCC3)cc1	-0.5	33*	28.4*	i	i	i
Cc1ccc(OCCOCCN2CCN(C)CC2)c(C(C)(C)C)c1	-1.83	i	-9.6	i	i	i
CN1CCC(=C(c2ccccc2)c2ccc(Br)cc2)CC1	-8.6*	i	-17.7	i	i	i
CN1CCCc2cc3c(C(F)(F)F)cc(=O)oc3nc21	-7.13	i	-23.1	i	11*	i
O=C(N=Nc1c(O)[nH]c2ccc([N+](=O)[O-])cc12)c1cc(-c2ccccc2Cl)nc2ccccc12	-0.02	i	15.3*	i	i	i
COc1ccccc1NS(=O)(=O)c1cc(C)ccc1C	-4.58*	i	-8.8	i	i	i
CC1(C(=O)Nc2cccc(C(F)(F)F)c2)CO1 (stereo not drawn)	0.74	i	-11.2	i	i	x
OC1(c2ccccc2)CCN(Cc2ccccc2)CC1	-7.58*	i	-3.7	i	i	i
CC(C)[C@H](NC(=O)OC(C)(C)C)c1nnc(S(=O)(=O)Cc2c(F)cccc2Cl)o1	-4.36*	i	-16.9	i	i	i
O=C(N/N=C/c1cccnc1)c1ccccc1OCc1ccc(Cl)cc1	0.18	i	-4.5	-6.87*	i	x
Cc1ccc(Cn2c(O)c(N=NC(=S)Nc3ccccc3F)c3cc(S(=O)(=O)N4CCOCC4)ccc32)cc1	-0.33	i	5.7*	i	i	i
NC(N)=N/N=C/c1ccc2cccc(OCc3ccccc3)c2n1	-5.26*	i	-25.4	i	6*	i
COC(=O)c1ccc(NC(=O)c2ccc(NS(=O)(=O)c3cccc4cccnc34)cc2)cc1	-0.6	i	0.2	i	i	i
O=c1oc2ccccc2c(Cl)c1CN1CCCCC1	-0.12	15*	1.4	i	i	i
Cc1ccc(NNC(=O)C(O)(c2cccc(C(F)(F)F)c2)c2cccc(C(F)(F)F)c2)cc1	-0.88	i	-13.5	i	i	i
CC1CCCC(C)N1C(=O)CSCc1ccc(Cl)cc1 (stereo not drawn)	-4.94*	i	-5.6	i	i	i
CCC(CC)NC(=O)c1ccccc1Oc1ccccc1	-6.86*	i	-7.0	i	i	i
CCOc1ccc(S(=O)(=O)c2cn(C)c3cc(OC)c(OC)cc3c2=O)cc1	-2.19	i	-10.7	i	i	i
CCc1nnc(NC(=O)CSc2nc(-c3ccccc3)cc(-c3ccc(OC)cc3)c2C#N)s1	0.55	i	6.4*	i	i	i
SMILES	Kir21 inh	KCNQ1 act	hERG rescue	KCNK9 block	KCNQ1 inh	KCNK3 block
Cc1ccc(NC(=O)NCc2ccccn2)cc1	-2.91	i	9.3*	i	i	i
CCNC(=O)c1cc(S(=O)(=O)N2CCSCC2)ccc1OC	0.08	i	-0.1	i	i	i
CCN(C(=O)c1cn(C)c(=O)c2ccccc12)c1ccccc1F	0.1	i	-8.4	i	i	i
CC(Oc1cccc(Cl)c1)C(=O)NCc1ccc(S(N)(=O)=O)cc1 (stereo not drawn)	1.19	i	-16.3	i	i	i
COc1ccc(S(=O)(=O)Nc2ccccc2SC)cc1C	-6.7*	i	-8.3	i	i	i
Cc1ccc(SCCNC(=S)Nc2ccccc2)cc1	0.21	i	-13.7	i	i	i
COc1cc2c(cc1OC)C(C)N(C(=O)c1sc(-c3cnccn3)nc1C)CC2 (stereo not drawn)	-1.93	i	-14.5	i	i	x
C#CCOCCOCCOCCNc1nc(N2CCN(C(=O)C([C@@H](C)CC)n3cc(C(N)Cc4ccc(O)cc4)nn3)CC2)nc(N2CCN(C(=O)[C@H](CCC(=O)O)n3cc(C(N)CO)nn3)CC2)n1 (stereo partly drawn)	-0.68	i	-5.4	i	i	i
COc1cc(NC(=O)C2CC(=O)N(CCc3ccc(F)cc3)C2)cc(OC)c1OC (stereo not drawn)	-0.34	i	-4.0	i	i	i
N#CC(c1cccc(Cl)c1)c1ccc2c(C(F)(F)F)cc(C(F)(F)F)nc2n1 (stereo not drawn)	-1.42	76*	-4.7	i	i	i
COc1ccc(C(=O)C(CCCCC(CN(C)C)C(=O)c2ccc(OC)cc2)CN(C)C)cc1 (stereo not drawn)	-2.8	i	-11.0	i	i	i
CCNc1nc(-c2ccc(Cl)cc2)cs1	-0.18	i	-10.1	i	i	i
Cc1c(C(=O)NCc2ccco2)oc2c(F)cccc12	x	x	x	x	x	i
Cc1cc(C(C)(C)C)cc(C)c1C(=O)O	2.14	i	-7.2	i	i	i
C=CCc1ccc(OCC(O)CN2CCN(Cc3ccc(Cl)cc3)CC2)c(OC)c1 (stereo not drawn)	-8.26*	i	-15.1	i	i	i
CCn1c(C)c(C(C)=O)c(N2CCCCC2)nc1=S	0.83	i	-8.7	i	i	i
CCCCOC(=O)C[N+](C)(C)CCOC1CC2CCC1(C)C2(C)C (stereo not drawn)	-0.97	i	-13.2	i	7*	i
CCOc1ccccc1C(=O)NC1CC2CCCC(C1)N2Cc1nnnn1Cc1ccco1 (stereo not drawn)	1.18	i	22.5*	i	i	i
COc1cc(C(=O)Nc2ccc(C#N)cc2)c([N+](=O)[O-])cc1OC	-0.37	i	-1.5	i	i	i
COC(=O)C1=C(C)NC2=C(C(=O)CCC2)C1c1ccsc1 (stereo not drawn)	0.1	i	0.3	i	i	x
CCOc1ccc(NC(=S)NS(=O)(=O)c2cc(Br)ccc2OCC)cc1	0.25	i	7.1*	i	i	i
C[C@H](CO)N1C[C@H](C)[C@@H](CN(C)Cc2ccncc2)Oc2c(NC(=O)Cc3ccccc3)cccc2C1=O	x	x	x	x	x	-10.6*
CCOc1cc(S(=O)(=O)NCc2ccccn2)c(C)cc1C	-4.71*	i	-12.7	i	i	x
